The source made the active and inactive calls. No cut-off for these calls is given here.
Tests used:
[1] = tested on: Mus musculus; assay: Acid-insoluble DNA incorporation in mouse Mecca lymphosarcoma ascite tumor allografted in AKD2F1 mouse assessed per mg of DNA at 2.6 umol, ip after 4 hrs by scintillation counting analysis; format: functional
How it was run: (§1)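 Female AKD2F1 mice (groups of 3) bearing 4-day Mecca lymphosarcoma ascites tumors; 2.6 μmol [35S]nucleoside ip, repeated after 2 h; peritoneal cells washed out 2 h later. Acid-insoluble nucleic acid extracted in 10% NaCl at 100 °C, RNA removed by alkali; DNA digested with DNase I then phosphodiesterase I at 37 °C; paper chromatography, spots counted by scintillation.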

[2] = species on record: Mus musculus; assay: Acid-insoluble DNA incorporation in mouse Mecca lymphosarcoma ascite tumor allografted in AKD2F1 mouse assessed as detection of [35S] in nucleoside at 2.6 umol after 4 hrs by scintillation counting analysis; format: functional; how it was run: as §1
[3] = species on record: Mus musculus; assay: Acid-insoluble DNA incorporation in mouse Mecca lymphosarcoma ascite tumor allografted in AKD2F1 mouse assessed as detection of [35S] in nucleotide at 2.6 umol after 4 hrs by scintillation counting analysis; format: functional; how it was run: as §1
[4] = species on record: Mus musculus; assay: Acid-soluble DNA incorporation in mouse Mecca lymphosarcoma ascite tumor allografted in AKD2F1 mouse assessed as detection of [35S] in nucleoside per mg of DNA at 2.6 umol after 4 hrs by scintillation counting analysis; format: functional
How it was run: (§2)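 Same mouse dosing as the DNA study: 2.6 μmol [35S]nucleoside ip twice, 2 h apart, to AKD2F1 mice carrying Mecca lymphosarcoma ascites; cells harvested 2 h after the second dose. Acid-soluble fraction chromatographed on paper in 5% KH2PO4 with mercaptoethanol; nucleoside and nucleotide spots scintillation-counted, expressed per mg DNA.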

[5] = species on record: Mus musculus; assay: Acid-soluble DNA incorporation in mouse Mecca lymphosarcoma ascite tumor allografted in AKD2F1 mouse assessed as detection of [35S] in nucleotide per mg of DNA at 2.6 umol after 4 hrs by scintillation counting analysis; format: functional; how it was run: as §2
[6] = species on record: Mus musculus; assay: Acid-soluble DNA incorporation in mouse Mecca lymphosarcoma ascite tumor allografted in AKD2F1 mouse assessed as wheat germ 3'-nucleotidase-mediated nucleotide hydrolysis at 2.6 umol after 1 hr; format: functional; parameters: scale not given: the % may be the effect or the level left
How it was run: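 Acid-soluble fraction from mice dosed ip with 2.6 μmol [35S]nucleoside twice, 2 h apart. Aliquot treated with nucleotidase-free phosphodiesterase (pH 8.6, 1 h, 37 °C), then wheat germ 3'-nucleotidase (4 units, pH 5, 1 h, 37 °C); separated by paper chromatography and counted.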

[7] = species on record: Mus musculus; assay: Acid-soluble DNA incorporation in mouse Mecca lymphosarcoma ascite tumor allografted in AKD2F1 mouse assessed as snake venome 5'-nucleotidase-mediated nucleotide hydrolysis at 2.6 umol after 2 hrs; format: functional; parameters: scale not given: the % may be the effect or the level left
How it was run: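 Female AKD2F1 mice bearing 4-day Mecca lymphosarcoma ascites were used in groups of three. Aliquots of the acid-soluble fraction were digested with crude Crotalus adamanteus venom (phosphodiesterase plus 5'-nucleotidase) for 2 h at 37 °C.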

[8] = Stability in RPMI 1640 assessed as formation of thioguanine after 24 hrs in presence of 10% dialyzed horse serum; format: physicochemical
How it was run: (§3)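 Nucleosides incubated without cells in RPMI 1640 containing 10% fetal calf serum or 10% dialyzed horse serum, 20 min or 24 h; cleavage to thioguanine monitored.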

[9] = Stability in RPMI 1640 after 24 hrs in presence of 10% fetal calf serum; format: physicochemical; conditions: cattle; how it was run: as §3
[10] = Stability in RPMI 1640 after 20 mins in presence of 10% fetal calf serum; format: physicochemical; conditions: cattle; how it was run: as §3
[11] = tested on: WIL2; assay: Stability in human WIL2 cells assessed as formation of thioguanine; format: ADME, cell-based
How it was run: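 WI-L2 cells incubated with labeled nucleoside; [35S]thioguanine formed was measured.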

[12] = tested on: WIL2; assay: Antiproliferative activity against human WIL2 cells assessed as decrease in cell number at 100 to 300 uM measured every 24 hrs by electronic particle counting analysis in presence of 10% dialyzed horse serum; format: functional, cell-based
How it was run: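 WI-L2 cells in RPMI 1640 + 10% dialyzed horse serum with penicillin/streptomycin; log-phase cells (2×10^5/mL) mixed 1:1 with double-strength drug medium at several concentrations, duplicate cultures, counted every 24 h by electronic particle counter.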

Nc1nc2c(ncn2[C@@H]2C[C@H](CO)[C@@H](CO)O2)c(=S)[nH]1
Activity [1]: 2.42 nmol
Activity [2]: 91%
Activity [3]: 9%
Activity [4]: 15.6 nmol
Activity [5]: 29.8 nmol
Activity [6]: 0%
Activity [7]: 95.2%
Stability [8]: Stable
Stability [9]: Unstable
Stability [10]: Stable
Stability [11]: Stable
Activity [12]: Active

Nc1nc2c(ncn2[C@@H]2C[C@H](O)[C@@H](CO)O2)c(=S)[nH]1
Activity [1]: 0.84 nmol
Activity [2]: 60%
Activity [3]: 40%
Activity [4]: 10.4 nmol
Activity [5]: 6.4 nmol
Activity [6]: 2%
Activity [7]: 95.7%
Stability [8]: Stable
Stability [9]: Unstable
Stability [10]: Stable
Stability [11]: Stable
Activity [12]: Active

Nc1nc2c(ncn2[C@H]2C[C@H](CO)[C@@H](CO)O2)c(=S)[nH]1
Activity [1]: 2.36 nmol
Activity [2]: 90%
Activity [3]: 10%
Activity [4]: 29.1 nmol
Activity [5]: 30.3 nmol
Activity [6]: 0%
Activity [7]: 94.8%
Stability [8]: Stable
Stability [9]: Unstable
Stability [10]: Stable
Stability [11]: Stable

From ChEMBL document CHEMBL3228020, “Improved antitumor effects in 3'-branched homologues of 2'-deoxythioguanosine. Synthesis and evaluation of thioguanine nucleosides of 2,3-dideoxy-3-(hydroxymethyl)-D-erythro-pentofuranose” (J Med Chem, 1979)
